The values below come from ChEMBL document CHEMBL1129448, “Neurosteroid analogues. 4. The effect of methyl substitution at the C-5 and C-10 positions of neurosteroids on electrophysiological activity at GABAA receptors” (1996).

Assay [1] is filed under the species Rattus norvegicus. Briefly: Compound was evaluated at 10 uM for its ability to initiate (gate) a current in the absence of GABA in cultured postnatal rat hippocampal neurons. Type of assay: functional. The arrangement: unit not given here. The gist of the method: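 Whole-cell voltage clamp of cultured postnatal rat hippocampal neurons at -60 mV. Compound at 10 µM was applied without GABA by pressure ejection (500 ms, 10-20 psi) from a pipet within 5 µm. CsCl-based pipet solution, pH 7.3. DMSO final <0.2%. Peak directly gated current is expressed relative to the same cell's response to 2 µM GABA alone. Mean ± SEM, N cells.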

Assay [2] is filed under the species Rattus norvegicus. Briefly: Compound was evaluated at 10 uM GABA-mediated current in cultured postnatal rat hippocampal neurons. In kind it is functional. The gist of the method: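 Whole-cell voltage clamp of cultured postnatal rat hippocampal neurons held at -60 mV. Compound at 10 µM was co-applied with 2 µM GABA by pressure ejection (500 ms jet, 10-20 psi) from a pipet within 5 µm of the cell. Pipet solution was CsCl-based, pH 7.3. DMSO final <0.2%. Current is given as % of 2 µM GABA alone (100% = no change). Mean ± SEM, N cells.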

With `CC(=O)[C@H]1CC[C@H]2[C@@H]3CC[C@]4(C)C[C@H](O)CC[C@]4(C)[C@H]3CC[C@]12C`, in assay [1], the Gated current stood at 24. The Potentation in assay [2] was 498.

In assay [1], `CC(=O)[C@H]1CC[C@H]2[C@@H]3CC[C@@H]4C[C@H](O)CC[C@@H]4[C@H]3CC[C@]12C` displayed a Gated current of 110. The molecule further yielded a Potentation in assay [2] of 754.

Consider `CC(=O)[C@H]1CC[C@H]2[C@@H]3CCC4(C)C[C@H](O)CC[C@]4(C)[C@H]3CC[C@]12C` (stereo partly drawn), for which, in assay [1], the Gated current is 3. The molecule also returned a Potentation in assay [2] of 294.

Molecule `C[C@]12CC[C@H]3[C@@H](CC[C@@H]4C[C@H](O)CC[C@@H]43)[C@@H]1CC[C@@H]2C#N` displayed a Gated current in assay [1] of 41. Moreover, the Potentation in assay [2] is recorded as 1823.

In assay [1], `CC12CC[C@@H]3[C@H](CC[C@]4(C)[C@@H](C#N)CC[C@@H]34)[C@H]1CC[C@@H](O)C2` (stereo partly drawn) came in with a Gated current of 0. This molecule came in with a Potentation in assay [2] of 92.

Consider `CC(=O)[C@H]1CC[C@H]2[C@@H]3CC[C@@H]4C[C@H](O)CC[C@]4(C)[C@H]3CC[C@]12C` [ELTANOLONE], for which the Gated current in assay [1] turned out to be 49. Further, the Potentation in assay [2] is reported as 1023.

The molecule `C[C@]12CC[C@@H](O)C[C@@H]1CC[C@@H]1[C@@H]2CC[C@]2(C)[C@@H](C#N)CC[C@@H]12` yielded a Gated current in assay [1] of 32. In addition, the Potentation in assay [2] worked out at 1829.

`CC(=O)[C@H]1CC[C@H]2[C@@H]3CCC4(C)C[C@H](O)CC[C@@H]4[C@H]3CC[C@]12C` (stereo partly drawn): in assay [1], the Gated current is given as 0. In assay [2], the Potentation is on record as 110.

On to `CC(=O)[C@H]1CC[C@H]2[C@@H]3CCC4C[C@H](O)CC[C@@H]4[C@H]3CC[C@]12C` (stereo partly drawn), for which, in assay [1], the Gated current was found to be 46. This molecule also gave a Potentation in assay [2] of 926.

For `CC(=O)[C@H]1CC[C@H]2[C@@H]3CC[C@H]4C[C@H](O)CC[C@]4(C)[C@H]3CC[C@]12C` [BREXANOLONE], in assay [1], the Gated current came out at 26. This molecule also returned a Potentation in assay [2] of 1111.

On to `CC(=O)[C@H]1CC[C@H]2[C@@H]3CC[C@]4(C)C[C@H](O)CC[C@@H]4[C@H]3CC[C@]12C`, for which the Gated current in assay [1] is 12. Further, in assay [2], the Potentation is reported as 652.

In assay [1], `C[C@]12CC[C@H]3[C@@H](CCC4C[C@H](O)CC[C@@H]43)[C@@H]1CC[C@@H]2C#N` (stereo partly drawn) registered a Gated current of 42. This molecule yielded a Potentation in assay [2] of 1721.

`C[C@]12CC[C@@H]3[C@H](CC[C@]4(C)[C@@H](C#N)CC[C@@H]34)[C@H]1CC[C@@H](O)C2` had a Gated current in assay [1] of 28. Also, in assay [2], the Potentation came to 452.

On to `C[C@]12CC[C@@H](O)C[C@H]1CC[C@@H]1[C@@H]2CC[C@]2(C)[C@@H](C#N)CC[C@@H]12`, for which the Gated current in assay [1] is 68. The molecule also came in with a Potentation in assay [2] of 1297.
